We go through eight compounds from ChEMBL document CHEMBL2321860, “2-Arylpyrazolo[4,3-d]pyrimidin-7-amino derivatives as new potent and selective human A3 adenosine receptor antagonists. Molecular modeling studies and pharmacological evaluation” (J Med Chem, 2013).

Activity calls are given as the source filed them. No cut-off for these calls is given here.

Test [1] concerns the target T1, Adenosine receptor A2a (Homo sapiens, UniProt P29274). As to the kind of experiment: Displacement of [3H]ZM241385 from human A2A adenosine receptor expressed in CHO cells after 60 mins by scintillation counting analysis. It counts as cell-based. The method, boiled down:
(§1)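 Human A2A CHO membranes (50 μg protein) incubated with 1 nM [3H]ZM-241385 in 50 mM Tris-HCl, 10 mM MgCl2, pH 7.4, for 60 min at 4 °C, using 6–8 concentrations or 1 μM for % inhibition. Nonspecific binding defined with 1 μM ZM-241385. Ki via Cheng–Prusoff, mean SEM of four assays in duplicate.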

For test [2], the target named is T2, Adenosine receptor A2b (Homo sapiens, UniProt P29275).
T2 sequence (P29275 whole entry): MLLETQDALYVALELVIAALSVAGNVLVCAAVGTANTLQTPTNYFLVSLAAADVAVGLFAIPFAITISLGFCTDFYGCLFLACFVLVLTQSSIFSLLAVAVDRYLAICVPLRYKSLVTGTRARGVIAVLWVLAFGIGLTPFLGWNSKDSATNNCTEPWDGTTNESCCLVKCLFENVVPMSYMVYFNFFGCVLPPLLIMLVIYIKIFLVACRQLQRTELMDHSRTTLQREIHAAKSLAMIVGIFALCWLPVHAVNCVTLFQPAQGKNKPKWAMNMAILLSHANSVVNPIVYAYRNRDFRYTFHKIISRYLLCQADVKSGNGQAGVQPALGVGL
As to the kind of experiment: Inhibition of human A2B adenosine receptor transfected in CHO cells assessed as inhibition of NECA-induced cyclic AMP production after 10 mins by competitive protein binding assay. It is filed as cell-based. Put shortly: (§2)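 Human A2B CHO cells (1 × 10⁶/assay) preincubated 10 min at 37 °C in buffer with adenosine deaminase (2 IU/mL) and Ro 20-1724. Antagonist inhibition of 200 nM NECA-stimulated cAMP measured; reaction stopped with TCA. cAMP quantified by [3H]cAMP competition with adrenal binding protein. IC50 by sigmoid fit, mean SEM of four experiments; % inhibition at 1 μM.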

Test [3] concerns the target T3, Adenosine receptor A1 (Homo sapiens, UniProt P30542).
T3 sequence (P30542 whole entry): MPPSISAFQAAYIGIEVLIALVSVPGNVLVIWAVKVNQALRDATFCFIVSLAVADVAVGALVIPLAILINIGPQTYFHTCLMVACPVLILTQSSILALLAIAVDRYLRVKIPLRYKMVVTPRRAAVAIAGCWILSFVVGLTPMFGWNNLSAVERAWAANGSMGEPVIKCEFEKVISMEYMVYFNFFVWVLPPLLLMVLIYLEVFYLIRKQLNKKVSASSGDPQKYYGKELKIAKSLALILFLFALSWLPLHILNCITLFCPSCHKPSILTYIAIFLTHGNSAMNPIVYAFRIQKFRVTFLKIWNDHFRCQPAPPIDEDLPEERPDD
As to the kind of experiment: Displacement of [3H]DPCPX from human A1 adenosine receptor expressed in CHO cells after 120 mins by scintillation counting analysis. It counts as cell-based.

Test [4] addresses T4, Adenosine receptor A3 (Homo sapiens) (UniProt P0DMS8).
T4 sequence (whole entry): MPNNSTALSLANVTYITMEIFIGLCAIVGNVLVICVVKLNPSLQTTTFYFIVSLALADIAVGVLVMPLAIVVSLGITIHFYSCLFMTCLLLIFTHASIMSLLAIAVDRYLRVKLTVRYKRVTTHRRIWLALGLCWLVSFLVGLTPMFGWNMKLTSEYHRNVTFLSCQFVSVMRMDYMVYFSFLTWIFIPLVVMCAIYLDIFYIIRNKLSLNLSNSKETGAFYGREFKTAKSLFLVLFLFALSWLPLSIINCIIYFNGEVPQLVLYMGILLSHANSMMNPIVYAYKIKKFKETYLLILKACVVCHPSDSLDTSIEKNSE
As to the kind of experiment: Displacement of [125I]AB-MECA from human A3 adenosine receptor expressed in CHO cells at 1 uM after 60 mins by scintillation counting analysis. It counts as cell-based. The method, boiled down:
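Human A3 CHO membranes (50 μg protein) incubated with 0.5 nM [125I]AB-MECA in 50 mM Tris-HCl, 10 mM MgCl2, 1 mM EDTA, pH 7.4, for 60 min at 37 °C. Nonspecific binding defined with 1 μM AB-MECA. Filtration then counting. Output is % inhibition at 1 μM.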

For test [5], the target named is T5, Adenosine receptor A1 (Homo sapiens) (UniProt P30542).
T5 sequence (whole entry): T3 sequence (P30542 whole entry)
As to the kind of experiment: Displacement of [3H]DPCPX from human A1 adenosine receptor expressed in CHO cells at 1 uM after 120 mins by scintillation counting analysis. It is filed as cell-based.

Test [6] has as its system Astrocyte. As to the kind of experiment: Antiapoptotic activity against Sprague-Dawley rat astrocytes assessed as reduction of oxaliplatin-induced caspase-3 activity at 0.1 to 10 uM after 4 hrs by fluorimetric assay. It counts as functional, cell-based. The method, boiled down:
(§3)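 Primary cortical astrocytes from newborn (P1–P3) rats, GFAP-positive, used 21 days after isolation and serum-starved overnight. Cells were exposed to 100 μM oxaliplatin for 4 h with test compound co-incubated. Lysates were incubated with 0.025 mM Z-DEVD-R110 at 25 °C for 30 min and read by fluorescence (ex 496/em 520 nm). Output is % of untreated control, mean SEM.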

For test [7], the target named is T6, Adenosine receptor A3 (Rattus norvegicus) (UniProt P28647).
T6 sequence (whole entry): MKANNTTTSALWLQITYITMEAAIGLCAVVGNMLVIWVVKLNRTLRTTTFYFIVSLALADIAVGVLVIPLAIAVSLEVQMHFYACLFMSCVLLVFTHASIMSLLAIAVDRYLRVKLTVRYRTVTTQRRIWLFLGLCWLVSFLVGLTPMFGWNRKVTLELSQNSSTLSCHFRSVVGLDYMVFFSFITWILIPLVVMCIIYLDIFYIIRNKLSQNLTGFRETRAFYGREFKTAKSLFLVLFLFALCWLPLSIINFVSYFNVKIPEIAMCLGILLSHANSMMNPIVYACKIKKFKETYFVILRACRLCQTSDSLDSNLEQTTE
As to the kind of experiment: Displacement of [125I]AB-MECA from rat A3 adenosine receptor expressed in HEK293 cells at 1 uM after 60 mins by scintillation counting analysis. It counts as cell-based. The method, boiled down:
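Rat A3 receptor in HEK293 membranes (10 μg protein) incubated with 0.5 nM [125I]AB-MECA in 50 mM Tris-HCl, 10 mM MgCl2, 1 mM EDTA, pH 7.4, for 60 min at 37 °C. Nonspecific binding defined with 1 μM AB-MECA. Filtration then scintillation counting. Output is % inhibition at 1 μM.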

Test [8] deals with HT-29. As to the kind of experiment: Antiapoptotic activity against human HT-29 cells assessed as cell viability at 10 uM after 48 hrs by MTT assay in presence of 3 uM oxaliplatin (reference value: 92.3 +/- 1.0%). It counts as functional. The method, boiled down: (§4)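 HT-29 cells in DMEM high glucose with 20% FBS, grown to confluence and serum-starved overnight. Cells were treated for 48 h with oxaliplatin (0.3–100 μM) with or without 10 μM test compound. Viability was read as MTT reduction (1 mg/mL, 2 h, 37 °C), formazan in DMSO, absorbance 580 nm. Output is % of control, quadruplicate on at least three cell batches.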

The target of test [9] is T7, Adenosine receptor A3 (Homo sapiens, UniProt P0DMS8).
T7 sequence (P0DMS8 whole entry): T4 sequence (whole entry)
As to the kind of experiment: Displacement of [125I]AB-MECA from human A3 adenosine receptor expressed in CHO cells after 60 mins by scintillation counting analysis. It is filed as cell-based.

The target of test [10] is T7, Adenosine receptor A3. As to the kind of experiment: Inhibition of human A3 adenosine receptor transfected in CHO cells assessed as inhibition of forskolin-induced cyclic AMP production after 10 mins by competitive protein binding assay in presence of CI-IB-MECA. It counts as functional, cell-based. Put shortly: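 Human A3 CHO cells (1 × 10⁶/assay) preincubated 10 min at 37 °C with adenosine deaminase and Ro 20-1724. Antagonist potency measured against 100 nM Cl-IB-MECA-mediated inhibition of 1 μM forskolin-stimulated cAMP. cAMP quantified by [3H]cAMP competition binding. IC50 by sigmoid regression, mean SEM of four experiments.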

Test [11] addresses T8, Adenosine receptor A2b (Homo sapiens) (UniProt P29275).
T8 sequence (whole entry): T2 sequence (P29275 whole entry)
As to the kind of experiment: Inhibition of human A2B adenosine receptor transfected in CHO cells assessed as inhibition of NECA-induced cyclic AMP production at 1 uM after 10 mins by competitive protein binding assay. It is filed as cell-based. Put shortly:
as §2

Test [12] relates to HT-29. As to the kind of experiment: Antiapoptotic activity against human HT-29 cells assessed as cell viability at 10 uM after 48 hrs by MTT assay in presence of 0.3 uM oxaliplatin (reference value: 97.6 +/- 0.9%). It counts as functional. Put shortly:
as §4

Test [13] deals with T1, Adenosine receptor A2a. As to the kind of experiment: Displacement of [3H]ZM241385 from human A2A adenosine receptor expressed in CHO cells at 1 uM after 60 mins by scintillation counting analysis. It is filed as cell-based. The method, boiled down: as §1
The test system of test [14] is HT-29. As to the kind of experiment: Antiapoptotic activity against human HT-29 cells assessed as cell viability at 10 uM after 48 hrs by MTT assay in presence of 10 uM oxaliplatin (reference value: 87.2 +/- 0.9%). It counts as functional. Conditions: HT-29, 48 h, read-out: Activity. Put shortly: as §4
Test [15] relates to HT-29. As to the kind of experiment: Antiapoptotic activity against human HT-29 cells assessed as cell viability at 10 uM after 48 hrs by MTT assay in presence of 1 uM oxaliplatin (reference value: 94.9 +/- 1.3%). It counts as functional. Put shortly: as §4
For test [16], the system named is Astrocyte. As to the kind of experiment: Antiapoptotic activity against Sprague-Dawley rat astrocytes assessed as reduction of oxaliplatin-induced caspase-3 activity at 1 uM after 4 hrs by fluorimetric assay. It is filed as functional, cell-based. Put shortly:
as §3

Test [17] deals with HT-29. As to the kind of experiment: Antiapoptotic activity against human HT-29 cells assessed as cell viability at 10 uM after 48 hrs by MTT assay in presence of 30 uM oxaliplatin (reference value: 81.9 +/- 0.9%). It is filed as functional. Put shortly:
as §4

Test [18] deals with HT-29. As to the kind of experiment: Antiapoptotic activity against human HT-29 cells assessed as cell viability at 10 uM after 48 hrs by MTT assay in presence of 100 uM oxaliplatin (reference value: 52.2 +/- 0.5%). It is filed as functional. Put shortly: as §4

T1 sequence (P29274 whole entry): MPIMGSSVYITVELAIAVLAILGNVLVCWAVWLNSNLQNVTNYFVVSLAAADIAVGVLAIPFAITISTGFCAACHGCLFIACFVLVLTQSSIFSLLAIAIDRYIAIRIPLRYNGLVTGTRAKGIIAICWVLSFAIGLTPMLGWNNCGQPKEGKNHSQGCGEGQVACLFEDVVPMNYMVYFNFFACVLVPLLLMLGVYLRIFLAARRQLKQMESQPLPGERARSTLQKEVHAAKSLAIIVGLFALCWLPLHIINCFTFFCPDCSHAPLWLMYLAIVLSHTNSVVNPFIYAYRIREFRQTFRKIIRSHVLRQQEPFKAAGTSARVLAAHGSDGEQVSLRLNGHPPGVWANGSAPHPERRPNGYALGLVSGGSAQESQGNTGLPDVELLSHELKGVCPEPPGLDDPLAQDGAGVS

Take `Nc1nc(-c2ccccc2)nc2cn(-c3ccccc3)nc12`: the values for the Ki in [1] and in test [3] were 325 nM and 75 nM, respectively. Further, the IC50 in test [2] is 440 nM. This compound also yielded an inhibition in test [4] of 48%.

For the compound `COc1ccc(-n2cc3nc(-c4ccccc4)nc(NC(=O)Cc4ccccc4)c3n2)cc1`, the inhibition was 29% in test [5], 3% in test [7], 2% in [11] and 18% in [13]. Also, the outcome in [6] and in test [16] was Active. Further, the Activity in [8] is 86.6%; in test [12], 95.1%; in test [15], 90.2%; in test [17], 78.8%; in [18] it was 54.8%. Also, in test [9], the Ki was determined as 24 nM. For the same compound, the IC50 in test [10] was 80 nM. Also, in test [14], the viability at 10 µM turned out to be 82.2%.

As to `Nc1nc(Cc2ccccc2)nc2cn(-c3ccccc3)nc12`, the figures for the Ki in [1] and in test [3] were 110 nM and 150 nM, respectively. Also, in test [2], the IC50 is 420 nM. For the same compound, the inhibition in test [4] was 39%.

As to `Cc1nc(N)c2nn(-c3ccccc3)cc2n1`, the Ki stood at 246 nM in test [1] and 70 nM in test [3]. Moreover, the IC50 in test [2] was determined as 320 nM. Besides, the inhibition in [4] was 40%.

On to `Cc1nc(NC(=O)Cc2ccccc2)c2nn(-c3ccccc3)cc2n1`, for which the Ki in test [9] is 120 nM; in test [3], 510 nM. The figures for the inhibition in [11] and in test [13] were 1% and 13%, respectively.

With `O=C(Cc1ccccc1)Nc1nc(-c2ccccc2)nc2cn(-c3ccccc3)nc12`, the inhibition in test [5] worked out at 5%; in test [7], 2%; in test [11] it was 2%; in test [13], 5%. Further, the result in [6] was Active. This compound also gave a Ki in [9] of 18 nM. Moreover, in test [10], the IC50 worked out at 61 nM.

`COc1ccc(-n2cc3nc(-c4ccccc4)nc(NC(=O)c4ccccc4)c3n2)cc1`: the inhibition in [5] came out at 3%; in test [7] it was 12%; in test [11], 2%; in [13], 1%. Also, the result in test [6] was Active. The compound further returned a Ki in test [9] of 18 nM. In addition, in test [10], the IC50 turned out to be 63 nM.

`Cc1nc(NC(=O)c2ccccc2)c2nn(-c3ccccc3)cc2n1`: the inhibition was found to be 30% in test [5], 6% in test [7], 2% in test [11] and 1% in test [13]. The outcome in [6] was Active. Also, affinity in test [9] was put at a Ki of 5.6 nM. In addition, the IC50 in test [10] came out at 19.7 nM.
